Assay results as given in ChEMBL document CHEMBL2016497, “Analogs of the RSK inhibitor SL0101: optimization of in vitro biological stability” (Bioorg Med Chem Lett, 2012).
Active and inactive are the calls of the source. No cut-off for these calls is given here.

How the values were obtained:
MCF7 [1] = experiment: Down regulation of cyclin D1 level in human MCF7 cells at 100 uM at 96 hrs by immunoblotting analysis relative to control; assay type: functional, cell-based
Summary of the method: (§1)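 MCF7 cells treated at 100 μM; at each time point cells were lysed and lysates immunoblotted for cyclin D1 versus control, each compound analyzed on a single membrane.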

MCF7 [2] = experiment: Antiproliferative activity against human MCF7 cells at 100 uM after 144 hrs by CellTiter-GloTM assay; assay type: functional, cell-based
Summary of the method: (§2)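 Stability time course: MCF7 cells given inhibitor (100μM) at plating (time 0); percentage of growth measured at set time points versus vehicle. n=3 in quadruplicate.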

MCF7 [3] = experiment: Antiproliferative activity against human MCF7 cells at 100 uM after 48 hrs by CellTiter-GloTM assay; assay type: functional, cell-based; summary of the method: as §2
MCF-10A = experiment: Antiproliferative activity against human MCF10A cells at 50 uM after 48 hrs by CellTiter-GloTM assay; assay type: cell-based
Summary of the method: (§3)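 MCF-10A and MCF7 cells exposed to inhibitor at 50 μM; growth compared with vehicle. n=3 in quadruplicate.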

MCF7 [4] = experiment: Down regulation of cyclin D1 level in human MCF7 cells at 100 uM at 48 hrs by immunoblotting analysis relative to control; assay type: functional, cell-based; summary of the method: as §1
MCF7 [5] = experiment: Antiproliferative activity against human MCF7 cells at 50 uM after 48 hrs by CellTiter-GloTM assay; assay type: functional, cell-based; summary of the method: as §3
MCF7 [6] = experiment: Antiproliferative activity against human MCF7 cells after 48 hrs by CellTiter-GloTM assay; assay type: functional, cell-based; conditions: MCF7, 48 h
MCF7 [7] = experiment: Antiproliferative activity against human MCF7 cells at 100 uM after 96 hrs by CellTiter-GloTM assay; assay type: functional, cell-based; summary of the method: as §2
[8] = molecular target: Ribosomal protein S6 kinase alpha-3 (Homo sapiens, UniProt P51812); experiment: Inhibition of His-tagged RSK2 expressed in Sf9 cells using ERalpha-Ser167 RLASTND as substrate after 120 mins by chemiluminescence assay
Chain of Ribosomal protein S6 kinase alpha-3 (P51812 whole entry): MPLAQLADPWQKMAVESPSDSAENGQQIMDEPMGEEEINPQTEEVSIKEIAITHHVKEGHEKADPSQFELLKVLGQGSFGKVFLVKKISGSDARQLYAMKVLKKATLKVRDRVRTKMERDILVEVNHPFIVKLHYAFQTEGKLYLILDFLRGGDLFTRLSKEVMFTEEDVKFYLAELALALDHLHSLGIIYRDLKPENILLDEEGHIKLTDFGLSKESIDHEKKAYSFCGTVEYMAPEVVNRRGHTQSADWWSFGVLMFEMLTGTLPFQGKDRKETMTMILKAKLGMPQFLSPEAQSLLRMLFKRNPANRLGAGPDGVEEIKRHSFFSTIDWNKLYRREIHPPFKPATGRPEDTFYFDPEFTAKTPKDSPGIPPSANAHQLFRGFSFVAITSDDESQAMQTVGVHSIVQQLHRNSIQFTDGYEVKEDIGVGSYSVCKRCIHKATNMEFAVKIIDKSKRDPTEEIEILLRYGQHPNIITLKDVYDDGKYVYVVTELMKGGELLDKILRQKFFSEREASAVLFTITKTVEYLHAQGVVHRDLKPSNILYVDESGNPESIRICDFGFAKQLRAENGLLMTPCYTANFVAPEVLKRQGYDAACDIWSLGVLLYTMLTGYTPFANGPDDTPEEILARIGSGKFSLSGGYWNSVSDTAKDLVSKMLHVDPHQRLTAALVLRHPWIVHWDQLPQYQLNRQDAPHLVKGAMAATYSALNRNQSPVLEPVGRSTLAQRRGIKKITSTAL

[9] = Solubility of the compound; assay type: physicochemical

Row | Compound | IC50 (MCF7 [6]) [µM] | solubility [9] | Activity (MCF7 [2]) | Activity (MCF7 [3]) | Activity (MCF7 [7]) | further results
1 | CC(=O)O[C@@H]1[C@@H](OC(C)=O)[C@@H](O)[C@H](Oc2c(-c3ccc(O)cc3)oc3cc(O)cc(O)c3c2=O)O[C@H]1C | 45.6 | – | inactive | Active | inactive | Activity (MCF7 [1]): inactive; Activity (MCF-10A): Non-toxic; Activity (MCF7 [4]): Active; Activity (MCF7 [5]): Active
2 | CC(=O)CO[C@@H]1[C@@H](OCC(C)=O)[C@@H](O)[C@H](Oc2c(-c3ccc(O)cc3)oc3cc(O)cc(O)c3c2=O)O[C@H]1C | 34.1 | – | inactive | inactive | inactive | IC50 [8]: 0.252 µM
3 | C[C@@H]1O[C@@H](Oc2c(-c3ccc(O)cc3)oc3cc(O)cc(O)c3c2=O)[C@H](O)[C@H](OC(=O)N(C)C)[C@H]1OC(=O)N(C)C | – | Insoluble | – | – | – | –

More lines, main results first:

Row | IC50 (MCF7 [6]) [µM] | solubility [9] | Compound | Activity (MCF7 [2]) | Activity (MCF7 [3]) | Activity (MCF7 [7]) | further results
4 | – | soluble | C[C@@H]1O[C@@H](Oc2c(-c3ccc(O)cc3)oc3cc(O)cc(O)c3c2=O)[C@H](O)[C@H](OC(=O)N2CCOCC2)[C@H]1OC(=O)N1CCOCC1 | – | – | – | –
5 | – | Insoluble | C[C@@H]1O[C@@H](Oc2c(-c3ccc(O)cc3)oc3cc(O)cc(O)c3c2=O)[C@H](O)[C@H](OC(=O)N2CCCC2)[C@H]1OC(=O)N1CCCC1 | – | – | – | –
